Test [1] has as its system Vero. The test can be described thus: Protection index, cytotoxicity against Vero cell line/antibacterial activity against Mycobacterium tuberculosis 103471. Type of test: functional. The procedure, abridged:
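Protection index is the ratio of Vero-cell MNTD₅₀ (cell counts after 5-day exposure) to the MIC against M. tuberculosis CIP 103471. The MIC came from 2-fold tube dilution, inoculum 10⁵–10⁶ CFU/mL, 37 °C.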

In test [2] the test system is Mycobacterium avium. The experiment in a line: Antibacterial activity against Mycobacterium avium. It is filed as functional. The procedure, abridged:
(§1)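 MIC by serial 2-fold tube dilution. Compound DMSO stocks were filter-sterilised (0.2 µm) and diluted in water. Tubes were inoculated with 10⁵–10⁶ CFU/mL of each mycobacterium and incubated at 37 °C for 3–21 days. Each run included a drug-free control tube. Values are in µg/mL.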

Test [3] deals with Mycobacterium marinum. The experiment in a line: Antibacterial activity against Mycobacterium marinum. It is filed as functional. The procedure, abridged: as §1
The subject of test [4] is Mycolicibacterium smegmatis. The experiment in a line: Antibacterial activity against Mycobacterium smegmatis. It is filed as functional. The procedure, abridged: as §1
Test [5] deals with Vero. The experiment in a line: Cytotoxicity against Vero cell line. Type of test: functional, Chlorocebus sabaeus. The procedure, abridged:
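Vero cells were cultured for 24 h, then the medium was replaced with medium holding decreasing compound concentrations. After 5 days the cells were trypsinised and counted in a Neubauer chamber, in triplicate. MNTD₅₀ (µg/mL) is the concentration that decreased cell multiplication by less than 50% of control.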

Test [6] deals with Mycobacterium tuberculosis. The experiment in a line: Antibacterial activity against Mycobacterium tuberculosis 103471. Type of test: functional. The procedure, abridged: as §1
Test [7] has as its system Mycobacterium tuberculosis. The experiment in a line: Antibacterial activity against intramacrophagic Mycobacterium tuberculosis. It is filed as functional.

The term MIC denotes the least concentration at which growth counts as inhibited. Read a low MIC as greater potency.

The structures appear in SMILES notation. ≈ marks a conversion by molar mass, not a printed value.

Turning to `Cc1ccc(-c2cc(CN3CCSCC3)c(C)n2-c2ccc(F)cc2)cc1`, the PI in test [1] is 160. Moreover, the minimum inhibitory concentration (MIC) in test [2] was 8 µg/mL (≈ 21 µM); in test [3], 8 µg/mL (≈ 21 µM); in test [4], 16 µg/mL (≈ 42 µM); in test [6], 0.4 µg/mL (≈ 1.05 µM). The “Maximal non-toxic dose 50” value in test [5] was 64 µg/mL. Moreover, the MCC in test [7] worked out at 3 µg/mL.

In test [1], `CO[C@H]1/C=C/O[C@@]2(C)Oc3c(C)c(O)c4c(O)c(c(/C=N/N5CCN(C)CC5)c(O)c4c3C2=O)NC(=O)/C(C)=C\C=C\[C@H](C)[C@H](O)[C@@H](C)[C@@H](O)[C@@H](C)[C@H](OC(C)=O)[C@@H]1C` [RIFAMPIN] displayed a PI of 213. The MIC in test [2] came out at 0.3 µg/mL (≈ 0.365 µM); in test [3] it was 0.6 µg/mL (≈ 0.729 µM); in test [4], 32 µg/mL (≈ 38.9 µM); in test [6] it was 0.3 µg/mL (≈ 0.365 µM). Moreover, the “Maximal non-toxic dose 50” value in test [5] came to 64 µg/mL. The compound also yielded an MCC in test [7] of 3 µg/mL.

Values taken from ChEMBL document CHEMBL1145326, “Antimycobacterial agents. Novel diarylpyrrole derivatives of BM212 endowed with high activity toward Mycobacterium tuberculosis and low cytotoxicity” (2006).
